Compound activity deposited in PubChem BioAssay by several laboratories.
CHO parental Ca: signal in parental CHO cells, OX1R antagonist counter-screen. parental CHO-K1, ATP-induced calcium, Fluo-8 fluorescence. inhibition, % at 5.6 µM. 0.63% of 330,000 active. AID 463079;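 active = inhibition above that plate's mean sample inhibition plus 3 SD, cut at about 26% in these data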
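Assay system: untransfected parental CHO cell line. Also added: ATP agonist challenge. Dosing: one dose, 5.6 µM nominal. Measured by: Fluo-8 fluorescence. Read-out: % inhibition. Benchmarks: ATP wells versus no-ATP DMSO wells. Repeats: no replicates.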
TAAR1 antagonist: human TAAR1 antagonism; Q96RJ0; CHO RD-HGA16 TAAR1, Fluo-8 calcium fluorescence, antagonist; inhibition, % at 3 µM; 1.5% of 360,000 active; AID 624466;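 active = inhibition above a per-plate cutoff, the mean inhibition of test compounds on that plate plus 3 SD, cut at about 49% in these data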
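Test system: RD-HGA16 CHO cells with stable hTAAR1 and Gα16 / Probe or stimulus: EC80 β-phenethylamine stimulus / Times: seeding 17-24 h prior, 75-min 37 °C, 30-min RT dye loading / Detection: Fluo-8 calcium-sensitive fluorescence / Read-out basis: % inhibition scaled between DMSO and EC80 PEA controls / Repeats: singlicate, one well per test compound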
OX1R antag-1: human HCRTR1 antagonism; 0.43% of 330,000 active; O43613; CHO/OX1R cells, Fluo-8 calcium fluorescence, orexin A; inhibition, % at 5 µM; AID 434989;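 active = inhibition above its plate's threshold, mean inhibition of all tested compounds on the plate plus 3 SD, cut at about 37% in these data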
Target sequence (O43613 whole entry, looked up): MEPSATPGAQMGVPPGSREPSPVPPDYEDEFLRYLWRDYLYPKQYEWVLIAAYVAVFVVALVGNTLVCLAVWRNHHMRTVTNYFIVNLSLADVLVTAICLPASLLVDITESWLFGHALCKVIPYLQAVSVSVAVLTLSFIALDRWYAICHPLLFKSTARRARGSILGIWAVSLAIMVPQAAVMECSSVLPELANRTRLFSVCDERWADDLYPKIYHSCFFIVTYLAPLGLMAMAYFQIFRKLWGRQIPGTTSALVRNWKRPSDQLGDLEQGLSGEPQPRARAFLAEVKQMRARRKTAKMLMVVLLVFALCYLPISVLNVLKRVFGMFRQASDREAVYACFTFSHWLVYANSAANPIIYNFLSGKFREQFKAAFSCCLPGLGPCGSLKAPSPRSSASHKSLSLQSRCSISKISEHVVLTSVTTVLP
NTR1 agonist: activates human neurotensin receptor 1. P30989. NTR1-U2OS beta-arrestin-GFP spot imaging, agonist mode. activation, % at 20 µM. 0.17% of 330,000 active. AID 493036;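 active = activation at or above 40% of the spot to cytoplasm intensity ratio, with at least 20 cells analyzed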
TAAR1 agonist: human TAAR1 agonism; Q96RJ0; CHO RD-HGA16 TAAR1, Fluo-8 calcium fluorescence; vehicle wells 0%, saturating PEA agonist 100%; activation, % at 3 µM; 0.99% of 360,000 active; AID 624467;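 active = activation above the mean activation of all test compounds in the run plus 3 SD, cut at about 38% in these data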
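Test system: RD-HGA16 (CHO) cells co-expressing Gα16 and hTAAR1; dosing: one-point dosing at 3 µM (nominal); timing: 17-24 h seeding, 75 min 37 °C dye, 30 min RT; signal: kinetic Fluo-8 calcium fluorescence; read-out basis: % activation relative to PEA EC100 response; controls: DMSO and PEA EC100; replicates: n 1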
OX1R antag-2: antagonists of human orexin 1 receptor (OX1R) | OX1R-expressing cells, FRET antagonist read-out | O43613 | 1.8% of 330,000 active | inhibition, % at 6.6 µM | AID 485270; in the data active = inhibition mostly above about 38%, no sharp cut-off; inactive = mostly below about 40%
TAAR1 ag confirm: human TAAR1 agonism, confirmed. 82% of 2,400 active. CHO RD-HGA16 TAAR1, Fluo-8 calcium fluorescence; scaled: DMSO 0%, maximal phenethylamine 100%. activation, % at 3 µM. shares compounds with TAAR1 agonist;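 active = activation above a cutoff set at the run's mean compound activation plus 3 SD, cut at about 39% in these data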
Ga16 nonsel ag: nonselective agonism, TAAR1 counter-screen. CHO-Ga16 parental, Fluo-8 calcium fluorescence; normalized to maximal ATP response, DMSO zero. 50% of 2,400 active. shares compounds with TAAR1 agonist. activation, % at 3 µM. AID 651787;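 active = activation above the run cutoff, the mean activation over all tested wells plus 3 SD, cut at about 12% in these data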
TAAR1 desensitize: counter-screen for human TAAR1 agonists: agonists that desensitize TAAR1. shares compounds with TAAR1 agonist. CHO RD-HGA16 hTAAR1, Fluo-8 calcium, beta-PEA response inhibition. inhibition, % at 3 µM. 46% of 2,400 active. AID 651951;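 active = inhibition above the run cutoff, the mean inhibition of all test compounds plus 3 SD, cut at about 49% in these data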;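 note: beta-PEA stimulus applied at its EC80; loss of beta-PEA calcium signal after compound pretreatment read as receptor desensitization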
Ga16 nonsel ant: counter-screen for TAAR1 agonists: nonselective Ga16 antagonists; shares compounds with TAAR1 agonist; CHO-Ga16 ATP-induced calcium, Fluo-8 fluorescence; inhibition, % at 3 µM; 39% of 2,400 active; AID 651952;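 active = inhibition above the plate's mean compound inhibition plus 3 SD, computed per plate, cut at about 22% in these data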
Numbers stand for hits; . = inactive; / = no result shown. Rows were chosen to be rich in hits. Some 4% of all compounds tested hit in one or more screens of this group.

SMILES	CHO parental Ca	TAAR1 antagonist	OX1R antag-1	NTR1 agonist	TAAR1 agonist	OX1R antag-2	TAAR1 ag confirm	Ga16 nonsel ag	TAAR1 desensitize	Ga16 nonsel ant
Cc1ccc(-n2c(=O)cc(N3CCC(C)CC3)[nH]c2=O)cc1	.	.	.	.	.	.	/	/	/	/
O=C(N[C@H](C(=O)N1CCC[C@H]1C(=O)NCCc1ccccc1Cl)C1CCCCC1)C1CC1	/	.	/	/	46	/	73	.	78	.
CCN1/C(=C\C(=S)Nc2ccccc2)Sc2ccccc21	.	.	.	.	.	.	/	/	/	/
O=C(NNC(=S)NC(=O)c1ccc(Br)cc1)c1cccc([N+](=O)[O-])c1	.	.	.	.	135	.	105	88	.	.
COc1cccc(C(=O)Oc2cc(N)n(S(=O)(=O)c3ccc(C)cc3)n2)c1OC	.	.	.	.	64	.	50	14	.	.
Cc1ccc(C(=O)NC(=S)NNC(=O)c2ccccc2)cc1	.	102	.	.	153	.	123	98	97	69
COc1cc(-c2nc3ccccn3c2N)ccc1O	.	.	.	.	.	.	/	/	/	/
Cc1cc([N+](=O)[O-])ccc1NCc1ccc2ccccc2c1	.	.	.	.	.	.	/	/	/	/
CCOC(=O)c1c(C)[nH]c(C)c1S(=O)(=O)NCCc1ccc(SC)cc1	.	.	.	.	.	.	/	/	/	/
COc1ccc2c(c1)c(C(=O)CN1CCc3ccccc3C1)c(C)n2C	.	.	.	.	69.0	.	86.0	.	.	.
O=C(CSC1=NS(=O)(=O)c2ccccc2N1)NCCc1ccccc1	.	71	.	.	89	.	89	.	75	.
CCC(=O)n1nc(-c2ccc(Cl)cc2)nc1SC	.	.	.	.	44	.	44	.	.	.
Cc1cc(C(=O)CN2C(=O)NC(C)(c3ccc(F)c(F)c3)C2=O)c(C)n1C1CC1 (stereo unspecified)	/	.	/	/	68	/	84	30	.	.
Cc1ccc(CNC(=O)CN2CCN(c3ccc(F)cc3)CC2)cc1	.	.	.	.	.	.	/	/	/	/
CCOC(=O)[C@]12CCCC=C1N(Cc1ccco1)C(=O)[C@H](CC(=O)NCCCN1CCCC1=O)C2	/	.	/	/	.	/	/	/	/	/
CCCCOc1cc(NCc2ccccc2)c2ncn(C(C)C)c2c1	.	49.7	.	.	65.6	.	.	24.1	.	23.8
Nc1nonc1-n1nnc(C(=O)N/N=C/c2ccco2)c1-c1ccccc1	.	.	.	.	100	.	72	47	.	.
CCOP(=O)(c1ccccc1)c1nc(-c2ccccc2Cl)oc1N1CCCCC1 (stereo unspecified)	.	.	.	.	48	.	.	.	.	.
COc1ccc(CCNC(=O)c2[nH]c(C)c(C(C)=O)c2C)cc1	.	.	.	.	.	.	/	/	/	/
Cc1ccc(C(=O)NNC(=O)c2ccco2)cc1	.	.	.	.	.	.	/	/	/	/
Brc1ccc(C2C3=C(Nc4ncnn42)c2ccccc2OC3c2ccncc2)cc1 (stereo unspecified)	.	.	.	.	43	.	.	.	.	.
O=C(Cc1csc2ccccc12)NCC1CC1	/	.	/	/	.	/	/	/	/	/
COc1ccc(NC(=O)COc2ccc(Br)cc2)c(OC)c1	.	67	.	.	68	.	43	13	.	.
COP(=O)(OC)c1nc(-c2cccc3ccccc23)oc1NCCc1ccccc1	.	75	.	.	74	.	88	.	83	27
Nc1c(C(=O)NCc2ccc3c(c2)OCO3)nnn1Cc1ccc(Br)cc1	.	.	.	.	65	.	102	46	76	38
SMILES	CHO parental Ca	TAAR1 antagonist	OX1R antag-1	NTR1 agonist	TAAR1 agonist	OX1R antag-2	TAAR1 ag confirm	Ga16 nonsel ag	TAAR1 desensitize	Ga16 nonsel ant
CC(C)[C@@H](C(=O)OCC(=O)Nc1ccc2c(c1)OCO2)N1C(=O)c2ccccc2C1=O	.	.	.	.	.	.	/	/	/	/
CC(C)[C@H](NC(=O)N1CCOCC1)C(=O)N1CCC[C@H]1C(=O)NCc1ccccc1	/	.	/	/	.	/	/	/	/	/
COc1ccc(NC(=O)Nc2nnc(CC(=O)NCc3ccccc3)s2)cc1	.	.	.	.	43.6	.	53.8	.	.	.
Cc1ccc(C(=O)NNC(=S)NC(=O)c2ccc(Cl)cc2Cl)cc1	45	108	57	.	172	.	161	123	107	101
CCN(CC(=O)Nc1c(F)cccc1F)C(=O)c1csc2c1CCCC2	.	.	.	.	.	.	/	/	/	/
CCn1c(=O)c(C(=O)Nc2ncccc2C)c(O)c2ccccc21	.	.	.	.	59	.	.	12	.	.
Cc1ccccc1CCN(C(=O)c1csnn1)C(C(=O)NC1CCCC1)c1ccco1 (stereo unspecified)	.	.	.	.	46	.	70	.	.	.
COc1ccc(CCN2CCC(Nc3nc4ccccc4n3Cc3ccc(F)cc3)CC2)cc1	.	.	.	.	59	.	54	20	.	.
COc1ccc(-c2cc(C)no2)cc1S(=O)(=O)N1CCOc2ccc(C)cc21	.	.	.	.	.	.	/	/	/	/
Cc1sc2ncnc(N/N=C/c3cccc(O)c3)c2c1C	.	.	.	.	.	.	/	/	/	/
Cc1cc(Nc2ccccc2C(=O)O)n(-c2ccc([N+](=O)[O-])cc2)n1	.	.	.	.	.	.	/	/	/	/
CN1CCCCC(NC(=O)c2ccccn2)C1=O (stereo unspecified)	/	.	/	/	.	/	/	/	/	/
O=C(NC1CCCC1)[C@@H]1CCCN1C(=O)[C@@H](NC(=O)N1CCOCC1)c1ccccc1	/	.	/	/	.	/	/	/	/	/
CN(C)c1ccc(NC(=O)Nc2cccc(Cl)c2)cc1	.	.	.	.	.	.	/	/	/	/
OCCNCc1cc(Br)ccc1OCc1ccc(Cl)cc1	.	.	.	.	.	.	/	/	/	/
